From ChEMBL document CHEMBL1141052, “Boro-norleucine as a P1 residue for the design of selective and potent DPP7 inhibitors” (Bioorg Med Chem Lett, 2005)

Experiments:
Prolyl endopeptidase FAP = target: T1, Prolyl endopeptidase FAP (Homo sapiens, UniProt Q12884); test: Inhibitory concentration against human fibroblast activation protein alpha; ni = no inhibition at 33 uM concentration
T1 sequence (Q12884 whole entry): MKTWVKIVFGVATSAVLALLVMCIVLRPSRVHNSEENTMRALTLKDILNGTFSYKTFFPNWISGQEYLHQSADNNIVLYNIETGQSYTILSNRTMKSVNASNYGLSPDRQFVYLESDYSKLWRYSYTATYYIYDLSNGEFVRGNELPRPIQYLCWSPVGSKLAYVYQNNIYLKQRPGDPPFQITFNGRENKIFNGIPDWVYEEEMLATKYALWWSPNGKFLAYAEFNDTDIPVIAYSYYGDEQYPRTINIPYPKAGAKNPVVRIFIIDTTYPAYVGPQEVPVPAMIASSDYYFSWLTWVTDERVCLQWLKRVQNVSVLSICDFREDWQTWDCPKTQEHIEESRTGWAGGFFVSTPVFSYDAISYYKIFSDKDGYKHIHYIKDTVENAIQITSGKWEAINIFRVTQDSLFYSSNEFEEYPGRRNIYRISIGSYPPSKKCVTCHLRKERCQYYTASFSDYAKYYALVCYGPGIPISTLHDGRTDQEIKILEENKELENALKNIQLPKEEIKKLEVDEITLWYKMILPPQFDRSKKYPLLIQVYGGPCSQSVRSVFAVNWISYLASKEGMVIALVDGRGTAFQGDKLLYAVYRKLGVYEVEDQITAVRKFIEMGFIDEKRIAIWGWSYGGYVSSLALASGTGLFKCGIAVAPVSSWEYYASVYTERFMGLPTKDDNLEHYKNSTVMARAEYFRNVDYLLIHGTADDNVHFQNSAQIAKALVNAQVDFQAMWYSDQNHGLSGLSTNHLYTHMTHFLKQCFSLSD

Dipeptidyl peptidase 4 [1] = target: T2, Dipeptidyl peptidase 4 (Homo sapiens, UniProt P27487); test: Inhibitory concentration against human dipeptidylpeptidase 4
Target sequence in this assay (P27487 whole entry): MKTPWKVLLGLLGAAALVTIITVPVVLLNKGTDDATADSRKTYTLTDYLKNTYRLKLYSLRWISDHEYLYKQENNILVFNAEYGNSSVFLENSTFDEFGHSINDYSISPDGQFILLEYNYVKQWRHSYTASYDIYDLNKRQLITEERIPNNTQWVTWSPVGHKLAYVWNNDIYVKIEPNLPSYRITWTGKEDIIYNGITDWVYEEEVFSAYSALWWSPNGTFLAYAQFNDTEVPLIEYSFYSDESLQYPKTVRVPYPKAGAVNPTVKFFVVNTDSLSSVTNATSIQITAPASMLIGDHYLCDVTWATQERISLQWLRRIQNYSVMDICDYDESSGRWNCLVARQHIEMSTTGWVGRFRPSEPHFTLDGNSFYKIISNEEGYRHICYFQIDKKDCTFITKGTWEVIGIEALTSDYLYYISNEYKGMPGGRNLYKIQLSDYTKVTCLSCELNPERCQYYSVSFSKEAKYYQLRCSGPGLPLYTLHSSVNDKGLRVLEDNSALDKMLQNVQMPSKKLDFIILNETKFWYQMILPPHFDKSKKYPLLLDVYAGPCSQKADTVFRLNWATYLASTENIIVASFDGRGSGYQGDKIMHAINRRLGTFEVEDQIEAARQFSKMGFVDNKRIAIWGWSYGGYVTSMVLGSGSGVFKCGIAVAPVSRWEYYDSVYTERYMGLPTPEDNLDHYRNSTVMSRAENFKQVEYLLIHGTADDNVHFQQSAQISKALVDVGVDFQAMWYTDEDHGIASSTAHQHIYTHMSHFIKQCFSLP

Dipeptidyl peptidase 2 = Dipeptidyl peptidase 2 (Homo sapiens, UniProt Q9UHL4); test: Inhibitory concentration against human dipeptidylpeptidase 7
Dipeptidyl peptidase 8 = Dipeptidyl peptidase 8 (Homo sapiens, UniProt Q6V1X1); test: Inhibitory concentration against human dipeptidylpeptidase 8 using FP-TAMRA incubated for 30 min; ni = no inhibition at 20 uM concentration
Summary of the method: (§1)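 DPP8 and DPP9 from MDA-MB-435 cell lysate. Compounds dissolved in 50% DMSO/50 mM glycine buffer pH 2.5 (final DMSO 1% v/v), serially diluted into lysate, FP-TAMRA activity-based probe labeling, 30 min, quenched with loading buffer. Labeled enzyme resolved by SDS–PAGE, TAMRA fluorescence read by flatbed gel scanner. Duplicates; activity as % of enzyme-alone control, IC50 from Hill fit.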

Dipeptidyl peptidase 9 [2] = target: T3, Dipeptidyl peptidase 9 (Homo sapiens, UniProt Q86TI2); test: Percentage inhibition against human dipeptidylpeptidase 9 using FP-TAMRA incubated for 30 min at 20 uM concentration; summary of the method: as §1
Target sequence in this assay (Q86TI2 2-863 limits assumed): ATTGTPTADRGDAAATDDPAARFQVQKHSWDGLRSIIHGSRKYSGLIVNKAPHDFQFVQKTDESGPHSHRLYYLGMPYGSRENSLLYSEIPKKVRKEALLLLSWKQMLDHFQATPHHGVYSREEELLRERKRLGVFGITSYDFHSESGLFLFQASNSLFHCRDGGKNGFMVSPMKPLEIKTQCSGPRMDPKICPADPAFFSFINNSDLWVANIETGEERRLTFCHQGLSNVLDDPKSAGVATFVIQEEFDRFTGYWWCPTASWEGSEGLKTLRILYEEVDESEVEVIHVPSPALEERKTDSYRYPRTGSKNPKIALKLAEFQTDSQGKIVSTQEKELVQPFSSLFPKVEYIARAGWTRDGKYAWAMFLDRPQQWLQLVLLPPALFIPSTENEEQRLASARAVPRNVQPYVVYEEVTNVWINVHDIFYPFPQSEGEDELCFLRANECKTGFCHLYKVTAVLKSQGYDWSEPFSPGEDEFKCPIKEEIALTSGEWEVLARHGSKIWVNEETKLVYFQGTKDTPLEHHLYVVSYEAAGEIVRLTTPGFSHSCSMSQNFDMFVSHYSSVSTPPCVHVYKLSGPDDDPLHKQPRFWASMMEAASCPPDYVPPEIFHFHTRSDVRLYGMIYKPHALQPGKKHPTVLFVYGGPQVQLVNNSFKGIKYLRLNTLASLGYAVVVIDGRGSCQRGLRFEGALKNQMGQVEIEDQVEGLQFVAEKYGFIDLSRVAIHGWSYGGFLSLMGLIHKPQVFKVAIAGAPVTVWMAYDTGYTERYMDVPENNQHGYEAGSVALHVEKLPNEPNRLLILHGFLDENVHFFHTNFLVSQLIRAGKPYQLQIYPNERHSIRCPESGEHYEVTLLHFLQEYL

Dipeptidyl peptidase 4 [3] = target: T2, Dipeptidyl peptidase 4
Target sequence in this assay (P27487 whole entry): as the sequence (P27487 whole entry) above

Dipeptidyl peptidase 4 [4] = target: T2, Dipeptidyl peptidase 4; test: Percent inhibition against human dipeptidylpeptidase 4 at 33 uM concentration
Target sequence in this assay (P27487 whole entry, looked up): as the sequence (P27487 whole entry) above

Dipeptidyl peptidase 9 [5] = target: T3, Dipeptidyl peptidase 9; test: Inhibitory concentration against human dipeptidylpeptidase 9 using FP-TAMRA incubated for 30 min; ni = no inhibition at 20 uM concentration; summary of the method: as §1
Target sequence in this assay (Q86TI2 whole entry): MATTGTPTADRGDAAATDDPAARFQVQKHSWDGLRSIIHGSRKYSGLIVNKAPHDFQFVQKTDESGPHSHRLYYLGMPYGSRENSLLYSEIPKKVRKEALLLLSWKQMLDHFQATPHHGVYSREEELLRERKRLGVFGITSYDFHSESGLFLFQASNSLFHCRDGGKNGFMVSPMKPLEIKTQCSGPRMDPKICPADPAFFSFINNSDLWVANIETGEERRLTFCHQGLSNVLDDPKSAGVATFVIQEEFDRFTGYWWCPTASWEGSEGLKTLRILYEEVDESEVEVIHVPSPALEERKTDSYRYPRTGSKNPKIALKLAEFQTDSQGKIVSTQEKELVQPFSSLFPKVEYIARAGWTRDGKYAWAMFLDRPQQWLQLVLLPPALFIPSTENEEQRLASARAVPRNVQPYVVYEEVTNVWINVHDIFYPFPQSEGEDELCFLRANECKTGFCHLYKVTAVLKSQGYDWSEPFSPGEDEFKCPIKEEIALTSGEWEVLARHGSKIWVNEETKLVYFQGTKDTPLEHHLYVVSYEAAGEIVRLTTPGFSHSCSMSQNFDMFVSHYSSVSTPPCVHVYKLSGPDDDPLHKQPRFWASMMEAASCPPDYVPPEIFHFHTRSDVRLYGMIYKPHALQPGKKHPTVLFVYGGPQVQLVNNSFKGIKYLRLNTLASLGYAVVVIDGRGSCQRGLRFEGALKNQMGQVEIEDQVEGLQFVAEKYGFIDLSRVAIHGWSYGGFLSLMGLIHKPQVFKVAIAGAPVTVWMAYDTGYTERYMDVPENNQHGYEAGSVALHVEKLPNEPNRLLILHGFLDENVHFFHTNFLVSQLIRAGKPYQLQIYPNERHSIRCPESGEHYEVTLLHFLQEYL

Sequence of Dipeptidyl peptidase 8 (Q6V1X1 whole entry): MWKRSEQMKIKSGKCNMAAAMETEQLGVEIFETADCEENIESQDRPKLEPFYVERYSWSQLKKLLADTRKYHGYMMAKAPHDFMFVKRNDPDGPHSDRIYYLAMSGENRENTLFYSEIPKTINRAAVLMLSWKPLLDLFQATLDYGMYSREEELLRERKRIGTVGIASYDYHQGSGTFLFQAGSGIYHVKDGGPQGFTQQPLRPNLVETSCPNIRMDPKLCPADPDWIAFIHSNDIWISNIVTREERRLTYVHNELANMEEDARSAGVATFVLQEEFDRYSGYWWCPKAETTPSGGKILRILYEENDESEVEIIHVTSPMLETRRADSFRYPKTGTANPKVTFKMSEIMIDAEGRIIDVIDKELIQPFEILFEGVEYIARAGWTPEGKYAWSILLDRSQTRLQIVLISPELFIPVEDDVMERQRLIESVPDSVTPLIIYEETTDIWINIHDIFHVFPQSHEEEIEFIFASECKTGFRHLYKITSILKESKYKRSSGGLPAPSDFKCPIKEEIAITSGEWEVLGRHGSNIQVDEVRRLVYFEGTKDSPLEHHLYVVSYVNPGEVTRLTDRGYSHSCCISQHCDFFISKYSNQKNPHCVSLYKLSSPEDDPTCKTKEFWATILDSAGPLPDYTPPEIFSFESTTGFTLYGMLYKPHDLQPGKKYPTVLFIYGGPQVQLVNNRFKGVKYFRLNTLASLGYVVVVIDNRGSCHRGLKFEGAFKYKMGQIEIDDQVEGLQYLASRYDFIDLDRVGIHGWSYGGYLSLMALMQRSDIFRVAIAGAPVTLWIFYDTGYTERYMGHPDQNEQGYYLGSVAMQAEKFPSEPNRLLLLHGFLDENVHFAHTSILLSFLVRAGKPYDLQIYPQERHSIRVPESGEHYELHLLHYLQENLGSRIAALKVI

SMILES | IC50 (Prolyl endopeptidase FAP) | IC50 (Dipeptidyl peptidase 4 [1]) | IC50 (Dipeptidyl peptidase 2) | IC50 (Dipeptidyl peptidase 8) | inhibition (Dipeptidyl peptidase 9 [2]) | IC50 (Dipeptidyl peptidase 4 [3]) | inhibition (Dipeptidyl peptidase 4 [4]) | IC50 (Dipeptidyl peptidase 9 [5])
CCCC[C@@H](NC(=O)[C@@H](N)CN)B(O)O | No inhibition | 2000 nM | 8.2 nM | No inhibition | – | – | – | –
CCCC[C@@H](NC(=O)[C@@H](N)CCC)B(O)O | No inhibition | 810 nM | 71 nM | – | – | – | – | –
CCCC[C@@H](NC(=O)[C@@H](N)CCCN)B(O)O | No inhibition | 1200 nM | 4.7 nM | – | – | – | – | –
CC(C)[C@H](N)C(=O)N[C@@H](C)B(O)O | – | – | 160 nM | – | – | – | – | –
CCCC[C@@H](NC(=O)[C@@H](N)CCCC)B(O)O | No inhibition | 370 nM | 18 nM | – | – | – | – | –
CCCC[C@@H](NC(=O)[C@H](C)N)B(O)O | No inhibition | – | 220 nM | – | 40% | Not Active | – | –
CCCC[C@H](N)C(=O)N1CCC[C@@H]1B(O)O | – | 4.5 nM | 2 nM | – | – | – | – | –
NCC[C@H](N)C(=O)N1CCC[C@@H]1B(O)O | – | 15 nM | 0.72 nM | – | – | – | – | –
CCCC[C@@H](NC(=O)[C@@H](N)CCCCN)B(O)O | No inhibition | – | 3.7 nM | – | – | Not Active | – | –
CCCC[C@@H](NC(=O)[C@@H](N)CCN)B(O)O | No inhibition | – | 0.48 nM | – | – | – | 40% | –
CCCCCNC(=O)[C@@H](N)CCN | No inhibition | – | 2600 nM | No inhibition | – | Not Active | – | No inhibition
CCCC[C@@H](NC(=O)[C@@H](N)CC)B(O)O | No inhibition | 32000 nM | 49 nM | – | – | – | – | –
CCCC[C@@H](NC(=O)[C@@H](N)C(C)C)B(O)O | No inhibition | 17000 nM | 40 nM | – | – | – | – | –
CCCC[C@@H](NC(=O)[C@@H]1CCCN1)B(O)O | No inhibition | – | 890 nM | No inhibition | 35% | Not Active | – | –
CCCCCNC(=O)[C@@H](N)CCCC | No inhibition | – | 5500 nM | No inhibition | – | – | 35% | No inhibition
